Published values collected from several papers.
Protocols differ between the studies behind these lines.
Cell line: MCF7
Observed: cell growth or viability

With Cc1n[nH]c2ccc3nc(-c4ccc(C(=O)NCCN(C)C)cc4)c4c(c3c12)CCCC4 the GI50 was 2.4 µM (72 h).
With C[C@H](N)C(=O)Nc1ccccc1/N=c1\cc(-c2ccc3c(c2)OCO3)oc2ccccc12 the inhibition was 8.48% (CCK-8; 1 µM).
With COc1cccc2c1C(=O)c1c(O)c3c(c(O)c1C2=O)C[C@@](O)(C(=O)CO)C[C@@H]3O[C@H]1C[C@H](N)[C@H](O)[C@H](C)O1 the IC50 was 1.09 µM (MTT; 24 h).
For CCS(=O)(=O)Oc1ccc(C=NNC(=O)c2nc3ccccc3s2)cc1OC, the cell death was 40.5% (MTT; 100 µM, 48 h).
With CCNc1nc2ccc(-c3c/c(=N\c4ccccc4NC(=O)CCN)c4ccccc4o3)cc2o1 the inhibition was 3.78% (CCK-8; 1 µM).
With O=C(NCc1cn(Cc2ccc(Cl)cc2)nn1)Nc1ccc(Cl)cc1 the viability was 83.3% (CCK-8; 50 µM, 72 h).
COc1ccc(NC(=O)Nc2cccc(-c3cn(Cc4cccc(Cl)c4)nn3)c2)cc1 has a viability of 103% (CCK-8; 50 µM, 48 h).
The cell death of O=c1[nH]cc(F)c(=O)[nH]1 is reported as 71.2% (MTT; 100 µM, 48 h).
For O=C(NCc1cn(Cc2cccc(Cl)c2)nn1)Nc1ccc(Cl)cc1, the viability was 82% (CCK-8; 50 µM, 48 h).
COc1ccc(NC(=O)NCc2cn(Cc3ccc(Br)cc3)nn2)cc1 has a viability of 87.8% (CCK-8; 50 µM, 48 h).
With CCCS(=O)(=O)Oc1ccc(C=NNC(=O)c2nc3ccccc3s2)cc1 the cell death was 46.6% (MTT; 100 µM, 48 h).
Cc1nc(NC(=O)N2CCC[C@H]2C(N)=O)sc1-c1ccnc(C(C)(C)C(F)(F)F)c1 gave an EC50 of 0.917 µM (ATP luminescence; 5 days).
The viability of O=C(Nc1cccc(-c2cn(Cc3ccc(Cl)cc3)nn2)c1)Nc1ccccc1Br is reported as 89.5% (CCK-8; 50 µM, 48 h).
With NCCC(=O)Nc1ccccc1/N=c1\cc(-c2ccc3nc(N)oc3c2)oc2cc(O)ccc12 the inhibition was 9.96% (CCK-8; 1 µM).
O=C(Nc1cccc(-c2cn(Cc3ccc(Br)cc3)nn2)c1)Nc1ccccc1Br gave a viability of 76.8% (CCK-8; 50 µM, 72 h).
COc1cc(C=NNC(=O)c2nc3ccccc3s2)ccc1O gave a cell death of 16.6% (MTT; 100 µM, 48 h).
The viability of COc1ccc(NC(=O)Nc2ccc(-c3cn(Cc4ccc(C)cc4)nn3)cc2)cc1 is reported as 87.4% (CCK-8; 50 µM, 72 h).
CN(C)CCNC(=O)c1ccc(-c2nc3ccc4[nH]ncc4c3c3c2CCCCC3)cc1 gave a GI50 of 3.32 µM (72 h).
NCC(=O)Nc1ccccc1/N=c1\cc(-c2ccc3c(c2)OCO3)oc2c([N+](=O)[O-])cccc12 gave an inhibition of 11.7% (CCK-8; 1 µM).
With COc1ccc(NC(=O)NCc2cn(Cc3ccc(Cl)cc3)nn2)cc1 the viability was 95.3% (CCK-8; 50 µM, 72 h).
O=C(Nc1ccc(Cl)cc1)Nc1ccc(-c2cn(Cc3ccc(Br)cc3)nn2)cc1 gave a viability of 97.8% (CCK-8; 50 µM, 72 h).
With COc1ccc(NC(=O)Nc2cccc(-c3cn(Cc4ccc(Br)cc4)nn3)c2)cc1 the viability was 95.6% (CCK-8; 50 µM, 48 h).
CC(C)(C)[C@H](N)C(=O)Nc1ccccc1/N=c1\cc(-c2ccc3c(c2)OCCO3)oc2cc(F)ccc12 gave an inhibition of 9.85% (CCK-8; 1 µM).
With CN(C)CCNC(=O)c1ccc(-c2nc3ccc4[nH]ncc4c3c3c2CCCC3)cc1 the GI50 was 3.34 µM (72 h).
With NCCC(=O)Nc1ccccc1/N=c1\cc(-c2ccc3nc(N)oc3c2)oc2ccc(O)cc12 the inhibition was 12.1% (CCK-8; 1 µM).
For COc1ccc(NC(=O)NCc2cn(Cc3ccc(C)cc3)nn2)cc1, the viability was 97.7% (CCK-8; 50 µM, 48 h).
CN(C)CCNC(=O)c1ccc(-c2nc3ccc4[nH]ncc4c3c3c2CCCCC3)c(F)c1 has a GI50 of 3.31 µM (72 h).
Nc1nc2ccc(-c3c/c(=N\c4ccccc4NC(=O)CCN4CCOCC4)c4ccccc4o3)cc2o1 gave an inhibition of 7.35% (CCK-8; 1 µM).
With O=C(Nc1ccc(Cl)cc1)Nc1cccc(-c2cn(Cc3ccc(Cl)cc3)nn2)c1 the viability was 98.2% (CCK-8; 50 µM, 72 h).
For COc1ccc(NC(=O)Nc2ccc(-c3cn(Cc4cccc(Cl)c4)nn3)cc2)cc1, the viability was 95.4% (CCK-8; 50 µM, 48 h).
For COc1cccc2c1C(=O)c1c(O)c3c(c(O)c1C2=O)C[C@@](O)(C(=O)CO)C[C@@H]3O[C@H]1C[C@H](N)[C@H](O)[C@H](C)O1, the IC50 was 5.17 µM (MTT; 48 h).
COc1ccc(NC(=O)Nc2cccc(-c3cn(Cc4ccc(Cl)cc4)nn3)c2)cc1 has a viability of 100% (CCK-8; 50 µM, 48 h).
CCOc1ccc(C(=O)CC(SCc2ccc(Cl)cc2)C(=O)OC)cc1 (stereo not shown) gave an EC50 of 40 µM (MTT; 48 h).
With O=C(Nc1ccc(-c2cn(Cc3ccc(Br)cc3)nn2)cc1)Nc1ccccc1Br the viability was 92.9% (CCK-8; 50 µM, 48 h).
The inhibition of O=C(Nc1ccccc1/N=c1\cc(-c2ccc3c(c2)OCO3)oc2ccccc12)N1CCNCC1 is reported as 13.5% (CCK-8; 1 µM).
O=C(NCc1cn(Cc2ccc(Br)cc2)nn1)Nc1ccccc1Br has a viability of 80.2% (CCK-8; 50 µM, 72 h).
Cc1n[nH]c2ccc3nc(-c4ccc(C(=O)NCCN(C)C)cc4)c4c(c3c12)CCCCC4 gave a GI50 of 5.25 µM (72 h).
